Measured values as given in ChEMBL document CHEMBL4270599, “Synthesis of a 3'-C-ethynyl-β-d-ribofuranose purine nucleoside library: Discovery of C7-deazapurine analogs as potent antiproliferative nucleosides” (Eur J Med Chem, 2018).

How the values were obtained:
NCI-H322M [1] = test: Growth inhibition of human NCI-H322M cells assessed as cell growth at 10^-6 M incubated for 48 hrs by sulforhodamine B assay relative to control; format: functional; conditions: read-out: Activity
SF-295 = test: Growth inhibition of human SF295 cells assessed as cell growth at 10^-7 M incubated for 48 hrs by sulforhodamine B assay relative to control; format: functional; conditions: SF-295, 48 h, read-out: Activity
NCI-H322M [2] = test: Growth inhibition of human NCI-H322M cells assessed as cell growth at 10^-5 M incubated for 48 hrs by sulforhodamine B assay relative to control; format: functional; conditions: read-out: Activity
UO-31 = test: Growth inhibition of human UO31 cells assessed as cell growth at 10^-7 M incubated for 48 hrs by sulforhodamine B assay relative to control; format: functional; conditions: UO-31, 48 h, read-out: Activity
MCF7 = test: Growth inhibition of human MCF7 cells assessed as cell growth at 10^-7 M incubated for 48 hrs by sulforhodamine B assay relative to control; format: functional; conditions: MCF7, 48 h, read-out: Activity
COLO 205 = test: Cytotoxicity against human COLO205 cells after 48 hrs by SRB assay; format: functional; conditions: COLO 205, 48 h
K562 [3] = test: Growth inhibition of human K562 cells assessed as cell growth at 10^-5 M incubated for 48 hrs by sulforhodamine B assay relative to control; format: functional; conditions: K562, 48 h, read-out: Activity
OVCAR-5 = test: Growth inhibition of human OVCAR5 cells assessed as cell growth at 10^-5 M incubated for 48 hrs by sulforhodamine B assay relative to control; format: functional; conditions: OVCAR-5, 48 h, read-out: Activity
OVCAR-4 [4] = test: Growth inhibition of human OVCAR4 cells assessed as cell growth at 10^-5 M incubated for 48 hrs by sulforhodamine B assay relative to control; format: functional; conditions: OVCAR-4, 48 h, read-out: Activity
PC-3 [5] = test: Growth inhibition of human PC3 cells assessed as cell growth at 10^-5 M incubated for 48 hrs by sulforhodamine B assay relative to control; format: functional; conditions: PC-3, 48 h, read-out: Activity
OVCAR-3 [6] = test: Cytotoxicity against human OVCAR3 cells after 48 hrs by SRB assay; format: functional; conditions: OVCAR-3, 48 h
A549 = test: Growth inhibition of human A549/ATCC cells assessed as cell growth at 10^-4 M incubated for 48 hrs by sulforhodamine B assay relative to control; format: functional; conditions: A549, 48 h, read-out: Activity
MDA-MB-231 = test: Growth inhibition of human MDA-MB-231 cells assessed as cell growth at 10^-4 M incubated for 48 hrs by sulforhodamine B assay relative to control; format: functional; conditions: MDA-MB-231, 48 h, read-out: Activity
U-251 = test: Cytotoxicity against human U251 cells after 48 hrs by SRB assay; format: functional; conditions: U-251, 48 h
SR = test: Growth inhibition of human SR cells assessed as cell growth at 10^-8 M incubated for 48 hrs by sulforhodamine B assay relative to control; format: functional; conditions: read-out: Activity
PC-3 [7] = test: Cytotoxicity against human PC3 cells after 48 hrs by SRB assay; format: functional; conditions: PC-3, 48 h
OVCAR-3 [8] = test: Growth inhibition of human OVCAR3 cells assessed as cell growth at 10^-6 M incubated for 48 hrs by sulforhodamine B assay relative to control; format: functional; conditions: OVCAR-3, 48 h, read-out: Activity
OVCAR-4 [9] = test: Cytotoxicity against human OVCAR4 cells after 48 hrs by SRB assay; format: functional; conditions: OVCAR-4, 48 h
TK-10 = test: Growth inhibition of human TK10 cells assessed as cell growth at 10^-8 M incubated for 48 hrs by sulforhodamine B assay relative to control; format: functional; conditions: TK-10, 48 h, read-out: Activity
HCT-15 = test: Growth inhibition of human HCT15 cells assessed as cell growth at 10^-8 M incubated for 48 hrs by sulforhodamine B assay relative to control; format: functional; conditions: HCT-15, 48 h, read-out: Activity
CCRF-CEM = test: Antiproliferative activity against human CEM cells after 72 hrs by Coulter counter method; format: functional, cell-based
Procedure, shortened: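 Cell count assay in 96-well microtiter plates; (5–7.5) × 10⁴ tumor cells per well plus test compound. Cells proliferated at 37 °C in humidified CO₂-controlled atmosphere, 48 h for murine leukemia L1210, 72 h for human lymphocytic CEM and cervix carcinoma HeLa. Counted by Coulter counter; IC₅₀ is the concentration that inhibits proliferation by 50%.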

A498 = test: Cytotoxicity against human A498 cells after 48 hrs by SRB assay; format: functional; conditions: A498, 48 h
NCI-H23 = test: Growth inhibition of human NCI-H23 cells assessed as cell growth at 10^-7 M incubated for 48 hrs by sulforhodamine B assay relative to control; format: functional; conditions: NCI-H23, 48 h, read-out: Activity
HOP-62 = test: Growth inhibition of human HOP62 cells assessed as cell growth at 10^-7 M incubated for 48 hrs by sulforhodamine B assay relative to control; format: functional; conditions: HOP-62, 48 h, read-out: Activity
SN12C = test: Growth inhibition of human SN12C cells assessed as cell growth at 10^-8 M incubated for 48 hrs by sulforhodamine B assay relative to control; format: functional; conditions: read-out: Activity
K562 [10] = test: Growth inhibition of human K562 cells assessed as cell growth at 10^-6 M incubated for 48 hrs by sulforhodamine B assay relative to control; format: functional; conditions: K562, 48 h, read-out: Activity
NCI-H522 = test: Cytotoxicity against human NCI-H522 cells after 48 hrs by SRB assay; format: functional; conditions: NCI-H522, 48 h
[11] = read-out: LC50 (the source's name)
[12] = read-out: pLC50 (the source's name) (converted)

C#C[C@@]1(O)[C@@H](CO)O[C@@H](n2cc(Br)c3c(N)ncnc32)[C@@H]1O
growth at 1 µM (NCI-H322M [1]): 26 to 33%
growth at 0.1 µM (SF-295): 60 to 78%
growth at 10 µM (NCI-H322M [2]): -12%
growth at 0.1 µM (UO-31): 55 to 57%
growth at 0.1 µM (MCF7): 12 to 25%
GI50 (COLO 205; read-out: GI50): 0.0436 to 0.182 µM
CC50 (COLO 205; [11]): 8.04 to 100 µM
TGI (COLO 205; read-out: TGI): 0.235 to 0.903 µM
growth at 10 µM (K562 [3]): 6 to 7%
growth at 10 µM (OVCAR-5): 11 to 12%
growth at 10 µM (OVCAR-4 [4]): 7%
growth at 10 µM (PC-3 [5]): 3%
GI50 (OVCAR-3 [6]; read-out: GI50): 0.184 to 0.252 µM
CC50 (OVCAR-3 [6]; [11]): > 100 µM
TGI (OVCAR-3 [6]; read-out: TGI): 3.01 to 4.71 µM
growth at 100 µM (A549): 9 to 12%
growth at 100 µM (MDA-MB-231): 9%
GI50 (U-251; read-out: GI50): 0.0132 to 0.0309 µM
CC50 (U-251; [11]): > 100 µM
growth at 0.01 µM (SR): 101 to 104%
GI50 (PC-3 [7]; read-out: GI50): 0.0477 to 0.167 µM
TGI (PC-3 [7]; read-out: TGI): 8.7 to 100 µM
CC50 (PC-3 [7]; [12]): > 100 µM
growth at 1 µM (OVCAR-3 [8]): 15 to 17%
GI50 (OVCAR-4 [9]; read-out: GI50): 0.296 to 0.452 µM
CC50 (OVCAR-4 [9]; [11]): > 100 µM
TGI (OVCAR-4 [9]; read-out: TGI): > 100 µM
TGI (OVCAR-4 [9]; read-out: pTGI (converted)): > 100 µM
growth at 0.01 µM (TK-10): 100 to 106%
growth at 0.01 µM (HCT-15): 80 to 84%
IC50 (CCRF-CEM): 0.03 µM
GI50 (A498; read-out: GI50): 0.185 to 0.28 µM
CC50 (A498; [11]): 0.94 to 4.21 µM
TGI (A498; read-out: TGI): 0.417 to 0.828 µM
growth at 0.1 µM (NCI-H23): 61 to 70%
growth at 0.1 µM (HOP-62): 68 to 86%
growth at 0.01 µM (SN12C): 76 to 96%
growth at 1 µM (K562 [10]): 7 to 10%
GI50 (NCI-H522; read-out: GI50): 0.0613 to 0.156 µM
TGI (NCI-H522; read-out: TGI): 0.332 to 0.593 µM
CC50 (NCI-H522; [12]): > 100 µM
